Columns and labels:
Mus musculus [1] = assay: In vivo effect on Tetrabenazine motor activity in mice following i.p. administration.; assay type: functional; conditions: ip
Mus musculus [2] = assay: Tested in vivo for head twitches antagonizing activity in mice; assay type: functional
Rattus norvegicus [3] = assay: Tested in vivo for serotonin syndrome antagonizing activity in rat at a dose of 4 mg/kg
Mus musculus [4] = assay: In vivo effect on Tetrabenazine ptosis activity in mice following i.p. administration.; assay type: functional; conditions: ip
Rattus norvegicus [5] = assay: Tested in vivo for serotonin syndrome antagonizing activity in rat at a dose of 5 mg/kg; assay type: functional
Rattus norvegicus [6] = assay: Tested in vivo for serotonin syndrome antagonizing activity in rat on oral administration; assay type: functional
[7] = molecular target: dopamine transporter (Rattus norvegicus); assay: Tested in vitro for dopamine(DA) neuronal uptake inhibition
[8] = molecular target: norepinephrine transporter (Rattus norvegicus); assay: Tested in vitro for norepinephrine (NE) neuronal uptake inhibition
Rattus norvegicus [9] = assay: Tested in vivo for serotonin syndrome antagonizing activity in rat; assay type: functional
Rattus norvegicus [10] = assay: Tested in vivo for serotonin syndrome antagonizing activity in rat at a dose of 40 mg/kg; assay type: functional; conditions: read-out: Inhibition
[11] = molecular target: serotonin transporter (Rattus norvegicus); assay: Tested in vitro for serotonin(5-HT) neuronal uptake inhibition
[12] = system: dopamine transporter (Rattus norvegicus); assay: Tested in vitro for dopamine(DA) neuronal uptake inhibition; remark: listed apart in the source
[13] = system: serotonin transporter (Rattus norvegicus); assay: Tested in vitro for serotonin(5-HT) neuronal uptake inhibition; remark: listed apart in the source
[14] = system: norepinephrine transporter (Rattus norvegicus); assay: Tested in vitro for norepinephrine (NE) neuronal uptake inhibition; remark: listed apart in the source
Mus musculus [15] = assay: Tested in vivo for head twitches antagonizing activity in mice at a dose of 5 mg/kg; assay type: functional
Outline: (§1)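 Male Swiss CD-1 mice (19–24 g), 10 per dose, received test compound s.c. 30 min later they got a subthreshold dose of L-5-hydroxytryptophan (50 mg/kg i.p.). After 15 min acclimation, presence or absence of head twitches was scored over 2 min. Results were expressed as percent responding or as ED50 by probit analysis, using at least three doses.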

Rattus norvegicus [16] = assay: Tested in vivo for serotonin syndrome antagonizing activity in rat at a dose of 4 mg/kg on oral administration; assay type: functional
Rattus norvegicus [17] = assay: Tested in vivo for serotonin syndrome antagonizing activity in rat at a dose of 4 mg/kg; assay type: functional
Mus musculus [18] = assay: Tested in vivo for head twitches antagonizing activity in mice at a dose of 2 mg/kg; assay type: functional; outline: as §1

CSc1ccc([C@@H]2CN3CCC[C@H]3c3ccccc32)cc1
ED50 (Mus musculus [1]): > 30 mg/kg
ED50 (Mus musculus [2]; Mus musculus, read-out: ED50): ~10 mg/kg
inhibition in vivo at 4 mg/kg (Rattus norvegicus [3]): 4.5%

Clc1ccc([C@@H]2CN3CCC[C@@H]3c3ccccc32)cc1
ED50 (Mus musculus [1]): 0.39 mg/kg
ED50 (Mus musculus [4]): 0.14 mg/kg
ED50 (Mus musculus [2]; Mus musculus, read-out: ED50): 0.76 mg/kg
inhibition in vivo at 5 mg/kg (Rattus norvegicus [5]): 52%

NC(=O)c1ccc(C2CN3CCCC3c3ccccc32)cc1 (stereo unspecified)
ED50 (Mus musculus [2]; Mus musculus, read-out: ED50): ~5 mg/kg
ED50 (Rattus norvegicus [6]): 4.5 mg/kg
Ki [7]: 0.0845 µM
Ki [8]: 0.0902 µM

N#Cc1ccc(C2CN3CCCC3c3ccccc32)cc1 (stereo unspecified)
ED50 (Mus musculus [2]; Mus musculus, read-out: ED50): ~3 mg/kg
ED50 (Rattus norvegicus [9]): 15 mg/kg

C#Cc1ccc(C2CN3CCCC3c3ccccc32)cc1 (stereo unspecified)
ED50 (Mus musculus [2]; Mus musculus, read-out: ED50): ~1 mg/kg

c1ccc([C@@H]2CN3CCC[C@@H]3c3ccccc32)cc1
ED50 (Mus musculus [1]): 0.34 mg/kg
ED50 (Mus musculus [4]): 0.07 mg/kg
ED50 (Mus musculus [2]; Mus musculus, read-out: ED50): > 25 mg/kg

Br.CCSc1ccc(C2CN3CCCC3c3ccccc32)cc1 (stereo unspecified)
ED50 (Mus musculus [1]): > 10 mg/kg
ED50 (Mus musculus [4]): ~3 mg/kg
ED50 (Mus musculus [2]; Mus musculus, read-out: ED50): 0.54 mg/kg
inhibition in vivo at 40 mg/kg (Rattus norvegicus [10]): 36%

CSc1ccc(C2CN3CCCC3c3c(Br)cccc32)cc1.Cl (stereo unspecified)
ED50 (Mus musculus [2]; Mus musculus, read-out: ED50): > 5 mg/kg

CSc1ccc(C2CN3CCCC3c3c(C#N)cccc32)cc1.Cl (stereo unspecified)
ED50 (Mus musculus [2]; Mus musculus, read-out: ED50): > 5 mg/kg
Ki [7]: 2.8 µM
Ki [11]: 0.0147 µM
Ki [8]: 0.39 µM

CSc1ccc(C2CN3CCC[C@@H]3c3c(Cl)cccc32)cc1.Cl (stereo partly specified)
ED50 (Mus musculus [1]): 3 mg/kg
ED50 (Mus musculus [4]): 3 mg/kg
ED50 (Mus musculus [2]; Mus musculus, read-out: ED50): 1.04 mg/kg
Ki [7]: 0.29 µM
Ki [11]: 0.003 µM
Ki [8]: 0.0231 µM

COc1cc(OC)c2c(c1)C1CCCN1CC2c1ccc(SC)cc1.Cl (stereo unspecified)
ED50 (Mus musculus [2]; Mus musculus, read-out: ED50): ~5 mg/kg
Inhibition [12]: 67%
Inhibition [13]: 68%
Inhibition [14]: 55%

CSc1ccc(C2CN3CCC[C@H]3c3c(Cl)cccc32)cc1.Cl (stereo partly specified)
inhibition in vivo at 5 mg/kg (Mus musculus [15]): 30%
ED50 (Mus musculus [1]): ~1 mg/kg
ED50 (Mus musculus [4]): 3 mg/kg
Inhibition [12]: 10%
Ki [11]: ~0.1 µM
Inhibition [14]: 10%

Br.CSc1ccc(C2CN3CCCC3c3c(C)cccc32)cc1 (stereo unspecified)
ED50 (Mus musculus [1]): > 3 mg/kg
ED50 (Mus musculus [4]): ~1 mg/kg
ED50 (Mus musculus [2]; Mus musculus, read-out: ED50): 0.16 mg/kg
Ki [7]: 0.0577 µM
Ki [11]: 0.0024 µM
Ki [8]: 0.0115 µM

CSc1ccc(C2CN3CCCC3c3ccc(Cl)cc32)cc1.Cl (stereo unspecified)
inhibition in vivo at 5 mg/kg (Mus musculus [15]): 30%
ED50 (Mus musculus [1]): > 3 mg/kg
ED50 (Mus musculus [4]): > 3 mg/kg
Ki [7]: 0.103 µM
Ki [11]: 0.0086 µM
Ki [8]: 0.0162 µM

CS(=O)(=O)c1ccc(C2CN3CCCC3c3ccccc32)cc1 (stereo unspecified)
ED50 (Mus musculus [4]): 30 mg/kg
ED50 (Mus musculus [2]; Mus musculus, read-out: ED50): ~5 mg/kg
inhibition in vivo at 4 mg/kg (Rattus norvegicus [16]; read-out: Inhibition): 1.5%

Clc1ccc(C2CN3CCCC3c3ccccc32)c(Cl)c1 (stereo unspecified)
ED50 (Mus musculus [2]; Mus musculus, read-out: ED50): ~5 mg/kg

Clc1ccccc1C1CN2CCC[C@@H]2c2ccccc21 (stereo partly specified)
ED50 (Mus musculus [1]): > 60 mg/kg
ED50 (Mus musculus [4]): 0.17 mg/kg
ED50 (Mus musculus [2]; Mus musculus, read-out: ED50): > 25 mg/kg
ED50 (Rattus norvegicus [9]): > 25 mg/kg

CSc1ccccc1C1CN2CCCC2c2ccccc21 (stereo unspecified)
inhibition in vivo at 5 mg/kg (Mus musculus [15]): 30%

COc1ccccc1C1CN2CCCC2c2ccccc21 (stereo unspecified)
ED50 (Mus musculus [1]): ~0.6 mg/kg
ED50 (Mus musculus [4]): ~0.3 mg/kg
ED50 (Mus musculus [2]; Mus musculus, read-out: ED50): 0.81 mg/kg
inhibition in vivo at 4 mg/kg (Rattus norvegicus [16]): 5.2%

FC(F)(F)c1ccc(C2CN3CCCC3c3ccccc32)cc1 (stereo unspecified)
ED50 (Mus musculus [1]): > 3 mg/kg
ED50 (Mus musculus [4]): ~2 mg/kg
ED50 (Mus musculus [2]; Mus musculus, read-out: ED50): 0.55 mg/kg
inhibition in vivo at 4 mg/kg (Rattus norvegicus [17]): 5.8%
Ki [7]: 0.128 µM
Ki [8]: 0.0106 µM

CC(=O)Nc1ccc(C2CN3CCCC3c3ccccc32)cc1 (stereo unspecified)
ED50 (Mus musculus [1]): 0.04 mg/kg
ED50 (Mus musculus [4]): 0.04 mg/kg
ED50 (Mus musculus [2]; Mus musculus, read-out: ED50): 0.31 mg/kg
ED50 (Rattus norvegicus [9]): 1.37 mg/kg

Clc1ccc(C2CN3CCCC3c3cc(Cl)ccc32)cc1 (stereo unspecified)
inhibition in vivo at 2 mg/kg (Mus musculus [18]): 30%
ED50 (Mus musculus [4]): 4 mg/kg
inhibition in vivo at 5 mg/kg (Rattus norvegicus [5]): 22%
Ki [7]: 0.0032 µM
Ki [8]: 0.0032 µM

CSc1ccc(C2CN3CCC[C@@H]3c3ccccc32)cc1 (single isomer, unassigned; (+))
ED50 (Mus musculus [2]): 0.043 mg/kg

CSc1ccc(C2CN3CCC[C@@H]3c3ccccc32)cc1 (single isomer, unassigned; (-))
ED50 (Mus musculus [2]): ~5 mg/kg

CSc1ccc(C2CN3CCC[C@@H]3c3ccccc32)cc1 (stereo in doubt; 3b)
ED50 (Mus musculus [1]): > 30 mg/kg
ED50 (Mus musculus [4]): 0.4 mg/kg
ED50 (Mus musculus [2]): 0.081 mg/kg
ED50 (Rattus norvegicus [9]): 0.2 mg/kg

C[S+]([O-])c1ccc(C2CN3CCCC3c3ccccc32)cc1 (stereo in doubt; 11a)
ED50 (Mus musculus [2]): >5 mg/kg
Inhibition [12]: 2%
Inhibition [13]: 12%
Inhibition [14]: 4%

C[S+]([O-])c1ccc(C2CN3CCCC3c3ccccc32)cc1 (stereo in doubt; 11b)
ED50 (Mus musculus [1]): > 3 mg/kg
ED50 (Mus musculus [2]): 0.55 mg/kg
Ki [7]: 6.18 µM
Ki [11]: 0.597 µM
Ki [8]: 0.723 µM

CN(C)CCCC1(c2ccc(F)cc2)OCc2cc(C#N)ccc21 (stereo unspecified) [CITALOPRAM]
ED50 (Mus musculus [2]; Mus musculus, read-out: ED50): 0.29 mg/kg
ED50 (Rattus norvegicus [9]): 0.78 mg/kg

COc1ccc(OC[C@H]2CN(C)CC[C@@H]2c2ccccc2)cc1 [FEMOXETINE]
ED50 (Mus musculus [1]): 3.5 mg/kg
ED50 (Mus musculus [4]): 2.1 mg/kg
ED50 (Mus musculus [2]; Mus musculus, read-out: ED50): 3.3 mg/kg
ED50 (Rattus norvegicus [9]): 11.4 mg/kg

CNCCC(Oc1ccc(C(F)(F)F)cc1)c1ccccc1 (stereo unspecified) [FLUOXETINE]
ED50 (Mus musculus [2]; Mus musculus, read-out: ED50): 0.43 mg/kg
ED50 (Rattus norvegicus [9]): 12.7 mg/kg

CN(C)CCCN1c2ccccc2CCc2ccccc21 [IMIPRAMINE]
ED50 (Mus musculus [1]): 0.58 mg/kg
ED50 (Mus musculus [4]): 0.98 mg/kg
ED50 (Mus musculus [2]; Mus musculus, read-out: ED50): > 50 mg/kg
ED50 (Rattus norvegicus [9]): > 25 mg/kg

Fc1ccc([C@@H]2CCNC[C@H]2COc2ccc3c(c2)OCO3)cc1 [PAROXETINE]
ED50 (Mus musculus [2]; Mus musculus, read-out: ED50): 0.062 mg/kg
ED50 (Rattus norvegicus [9]): 0.49 mg/kg

Source: ChEMBL document CHEMBL1125119, “Pyrroloisoquinoline antidepressants. 3. A focus on serotonin” (J Med Chem, 1990)
